An excerpt weighted towards active compounds, which were near 1.6% of everything screened.
TbHK1 inh – blocks Trypanosoma brucei hexokinase 1 activity; actives 0.11% (n = 220,000); inhibition, % at 10 µM; recombinant TbHK1, G6PDH-coupled NADH A340;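 active = inhibition of 50% or more in the single-dose primary screen; inactive = inhibition below 50%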
RBBP9 inh – inhibitors of human serine hydrolase RBBP9. O75884. recombinant RBBP9, FP-Rh probe fluorescence polarization. inhibition, % at 7.94 µM. actives 0.2% (n = 220,000);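 active = inhibition above the campaign mean of all tested compounds plus 3 SD, cut at about 14% in these data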;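 note: plate controls were DMSO wells with RBBP9 for no effect and wells lacking RBBP9 protein for full effect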
Target sequence (O75884 whole entry, looked up): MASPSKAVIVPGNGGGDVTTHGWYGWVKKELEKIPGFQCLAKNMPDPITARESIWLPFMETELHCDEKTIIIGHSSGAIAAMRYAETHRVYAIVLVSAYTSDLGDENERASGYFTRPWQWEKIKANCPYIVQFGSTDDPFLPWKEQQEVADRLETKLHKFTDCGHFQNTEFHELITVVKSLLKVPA
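System: RBBP9 protein | Quantity: 2.5 µM RBBP9 dispensing solution, before mixing | Reagent: FP-Rh probe, 375 nM dispensing solution | Timing: Enzyme-compound preincubation 30 min, then probe labeling 45 min, 25 °C | Measured by: Fluorescence polarization | Read-out: % inhibition | Replication: One well per compound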
NCF1 inh – p47phox (human) inhibition | actives 0.53% (n = 220,000) | p47phox/p22phox peptide binding, fluorescence polarization, 2 h | P14598 | inhibition, % at 24.7 µM;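 active = inhibition above about 30%, limit read from the data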;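 note: 0% = p47phox with labelled peptide and 100% = labelled peptide alone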
Target sequence (P14598 whole entry, looked up): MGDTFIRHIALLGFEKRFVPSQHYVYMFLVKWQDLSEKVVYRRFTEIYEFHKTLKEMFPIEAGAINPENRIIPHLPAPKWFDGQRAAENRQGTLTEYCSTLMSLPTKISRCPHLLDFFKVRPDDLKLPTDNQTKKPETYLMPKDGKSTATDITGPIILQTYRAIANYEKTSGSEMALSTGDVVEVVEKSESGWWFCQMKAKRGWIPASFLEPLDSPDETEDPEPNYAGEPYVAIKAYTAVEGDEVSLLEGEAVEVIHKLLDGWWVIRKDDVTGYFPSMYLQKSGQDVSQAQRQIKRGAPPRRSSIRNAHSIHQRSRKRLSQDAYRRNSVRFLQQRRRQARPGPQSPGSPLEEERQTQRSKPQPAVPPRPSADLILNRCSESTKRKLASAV
SDO1 yeast rescue – restores growth of sdo1-depleted yeast. S. cerevisiae sdo1-depleted JHY4D growth rescue, OD600 30 h; stronger effect = higher value; pdr5 snq2 efflux-pump mutant strain. z-score at 10 µM. actives 0.21% (n = 140,000);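 active = z-score above 3 at both the 24 hr and the 30 hr optical density reads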;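 note: z-score against mean and SD of all compound wells on the same plate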
Yeast life ext – yeast lifespan extension; S. cerevisiae growth with nicotinamide, OD615; deaD strain in restrictive glucose medium; inhibition of the nicotinamide effect, % at 10 µM; actives 0.68% (n = 130,000); AID 775;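 active = inhibition above a set limit, placed 3 SD over the median of all compounds, cut at about 26% in these data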;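 note: 0% = nicotinamide-treated wells and 100% = cells grown without nicotinamide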
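Assay system: DeaD-strain S. cerevisiae. Medium: CSMM-D glucose medium, restrictive. Reagent: nicotinamide, 1.5 mM, co-present with compound. Compound: 10 µM single point, 0.25% DMSO. Schedule: culture preincubation 4 h, compound exposure 48 h, both 30 °C. Detection: absorbance at 615 nm.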
BB579 growth dn – chemicals that inhibit yeast BB579 growth in restrictive medium (lifespan-shortening candidates); actives 0.51% (n = 140,000); S. cerevisiae BB579 growth, OD615, 48 h; inhibition, % at 10 µM;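 active = inhibition above a set limit, 3 SD over the mean compound inhibition, cut at about 44% in these data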
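System: Saccharomyces cerevisiae DeaD strain BB579, replicative lifespan model yeast | Buffer or medium: Restrictive glucose-based CSMM-D medium | Times: 4 h preincubation and 48 h exposure at 30 °C | Detection: OD615 turbidity measurement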
SDO1 rescue DR – SDO1-depleted yeast growth rescue confirmation. shares compounds with SDO1 yeast rescue. OD recovery (concentration not given with the values). actives 44% (n = 440). S. cerevisiae JHY4D (SDO1-depleted) growth rescue, OD600, 30 h; stronger effect = higher value; efflux-deficient strain, SNQ2 and PDR5 mutated;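 active = yeast growth recovered at 30 hours, either rising with dose fitted slope above 0.001 or with average optical density gain above 0.07, some results past the limit were not filed as active; inactive = growth falling with dose or no effect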;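 note: gain in OD600 from 0 h to 30 h averaged across all seven doses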
* = called active by the depositor; nt = no result shown; ! = not confirmed by another sample; [ ] = remark or other dose.

SMILES | TbHK1 inh | RBBP9 inh | NCF1 inh | SDO1 yeast rescue | Yeast life ext | BB579 growth dn | SDO1 rescue DR
Cc1cc(NC(=O)C(=O)NCc2cccc(Cl)c2)no1 | -5 | 4 | -9 | nt | nt | nt | nt
Oc1ccccc1-c1nc(/C=C/c2ccccc2)nn1-c1ccccc1 | 27 | -19 | -6 | -0.37 | -4 | -23 | nt
CC(C(=O)Nc1cccnc1)n1cc([N+](=O)[O-])cn1 (stereo not drawn) | -8 | -10 | -6 | nt | nt | nt | nt
CCOC(=O)c1sc(=S)n(-c2ccccc2)c1C | -51 | 0 | -8 | nt | nt | nt | nt
O=C(NCc1ccco1)c1ccc(Br)c(S(=O)(=O)N2CCCCC2)c1 | -3 | -8 | 5 | 4.7* | -11 | 13 | 0.072*
O=C(Nc1ccccc1)c1ccc(NCC2CCCO2)c([N+](=O)[O-])c1 (stereo not drawn) | 2 | -6 | -22 | 11* | -4 | -29 | 0.086*
CCOC(=O)C1(CC2CC2)CCN(S(=O)(=O)C[C@]23CC[C@H](CC2=O)C3(C)C)CC1 | 5 | -1 | -7 | nt | nt | nt | nt
O=c1c2ccccc2nc2ccccn12 | -15 | -6 | -2 | nt | nt | nt | nt
CC(=O)N1CCC(=NNc2ccc(S(=O)(=O)N3CCOCC3)cc2[N+](=O)[O-])CC1 | -3 | 4 | -9 | 12* | -2 | -14 | 0.044
NC(=O)c1ccc(NCCCN2CCOCC2)c([N+](=O)[O-])c1 | 1 | -11 | -8 | nt | nt | nt | nt
CCCCC(=O)Nc1ccccc1C(C)C | 1 | -8 | -1 | nt | nt | nt | nt
COCCn1c(SCC#N)nnc1-c1ccc(OC)cc1 | -3 | -4 | 4 | 9* | nt | -42 | 0.058
COc1cc(NC(=S)NC(=O)c2ccco2)ccc1NC(=O)C(C)C | -9 | -3 | 0 | nt | nt | nt | nt
COc1ccc(C(CNC(=O)c2cc(C)oc2C)N2CCOCC2)cc1 (stereo not drawn) | 4 | -7 | -15 | 1.5 | -5 | -47 | 0.082*
O=C(O)c1ccc2nc(-c3ccccc3)sc2c1 | 32 | -1 | 9 | -0.12 | -8 | 47* | nt
CCCCN(C)C(=O)c1cc2cc3ccc(OC)cc3nc2s1 | -18 | 4 | -4 | 16* | -7 | -36 | 0.076*
COc1ccc(Cl)cc1C(=O)Nc1nnn(C)n1 | -5 | -3 | -4 | 2.3 | -9 | -37 | 0.071
CCCS(=O)(=O)c1c(S(=O)(=O)CCC)c2ccc(C(N)=O)cn2c1C(=O)c1ccc(F)cc1 | -13 | 4 | -17 | nt | nt | nt | nt
O=C(OCC(CO)OC(CO)n1ccc(=O)[nH]c1=O)c1ccccc1 (stereo not drawn) | 0 | -4 | -8 | 7.7* | -1 | -30 | 0.06
COc1ccccc1/C=N/NC(=O)CN(C1=NS(=O)(=O)c2ccccc21)c1ccccc1 | 21 | -8 | -9 | -0.19 | -3 | -26 | nt
COc1ccc(CN2CCNC(=O)C2CC(=O)N2CCCCO2)cc1OC (stereo not drawn) | -9 | -12 | 5 | nt | nt | nt | nt
CC(=O)N(C1=C(O)c2ccccc2C(=O)C1=O)C1CCCCC1 | 3 | -5 | -12 | 3.1*[12.9 µM] | -12 | -33 | 0.074*
O=C(CSc1nnc(-c2ccco2)n1Cc1ccco1)NCc1cccs1 | 5 | -7 | -9 | 6.5* | -6 | -33 | 0.071*
Cc1ccc(C(=O)NNC(=S)NC(=O)COc2ccccc2)cc1 | -7 | -5 | 1 | 0.73 | 0 | -30 | nt
C/C(=N\O)C(C)(C)Nc1ccc(Cl)cc1 | -2 | -7 | -4 | nt | nt | nt | nt
SMILES | TbHK1 inh | RBBP9 inh | NCF1 inh | SDO1 yeast rescue | Yeast life ext | BB579 growth dn | SDO1 rescue DR
CCCCNS(=O)(=O)c1ccc2nc(SCC(=O)Nc3ccccc3Cl)[nH]c2c1 | 13 | -12 | -27 | 2.2 | -5 | -27 | 0.11*
CCOC(=O)c1cnn(Cc2ccccc2)c1N | 4 | -8 | 9 | 6.1* | nt | -47 | 0.066
COC(=O)c1ccc(-c2nn(C)c(=O)c3ccccc23)cc1 | 5 | -2 | -3 | 8.5* | -10 | 7 | 0.076*
CC(Nc1c([N+](=O)[O-])c(=O)oc2ccccc12)c1ccccc1 (stereo not drawn) | -21 | 6 | -12 | nt | nt | nt | nt
COc1ccc(Nc2cnn(-c3nc4ccccc4s3)c(=O)c2Cl)cc1 | 32 | -5 | -8 | -1.6 | -1 | 78* | nt
O=C(NCc1ccco1)c1c(O)c2cccc3c2n(c1=O)CCC3 | -3 | 2 | -13 | -0.69 | 47* | -46 | nt
COC(=O)Cn1c(=O)cnc2ccccc21 | -14 | -8 | -5 | 0.15 | -3 | -14 | nt
O=C(c1c[nH]c(C(=O)C(Cl)(Cl)Cl)c1)c1ccccc1Br | -3 | -1 | -8 | nt | nt | nt | nt
COc1ccc(N2C(=O)CCC(C(=O)NCCN3CCOCC3)C2c2ccc(OC)c(OC)c2)cc1 (stereo not drawn) | 1 | -8 | -12 | -0.05 | -5 | -39 | nt
CC(C)(C)c1nnc(N/N=C/c2cc(Br)ccc2O)n(N)c1=O | 2 | -7 | -6 | -0.28 | -1 | 53* | nt
CCN(CC)S(=O)(=O)c1ccc(-c2nnc(SCC(=O)Nc3ccc(OC)c(OC)c3)o2)cc1 | -16 | 5 | 6 | 2.8 | -15 | -15 | 0.064
Cc1nnc(SCc2ccccc2)[nH]c1=O | -5 | -6 | -4 | nt | nt | nt | nt
CCOC(=O)[C@@H]1C(c2c(OC)cc(OC)cc2OC)=NO[C@@H]1C(=O)OCC | -1 | -7 | 1 | 6* | 6 | -1 | 0.071*
O=c1ccc(OCCOc2ccccc2)nn1-c1ccccc1 | 14 | -6 | -24 | 12* | -6 | -15 | 0.082*
COC(=O)c1ccccc1NC(=S)NC(=O)CC(C)C | -4 | 5 | 6 | 5.6* | -7 | -20 | 0.063
Cc1ccc(CNC(=O)CCCn2c(=O)[nH]c3ccccc3c2=O)cc1 | 4 | -5 | -12 | 8.9* | -6 | -44 | 0.029
CCCC(=O)C1=C(O)C(C(=O)OC)C(C)(C)CC1=Nc1ccc(N)cc1 (stereo not drawn) | -13 | 1 | -10 | 0.13 | -1 | -7 | nt
COc1ccc(NC(=O)CSc2nc(N3CCCCC3)nc(N3CCCCC3)n2)cc1 | 1 | -2 | -5 | 1.1 | -18 | -48 | 0.084*
O=S1(=O)CC(O)C(N(CCO)C(=S)Nc2ccccc2)C1 (stereo not drawn) | -11 | -5 | -21 | nt | nt | nt | nt
O=C(O)CCS(=O)(=O)c1nc(-c2cccs2)cc(C(F)(F)F)n1 | -47 | 4 | -8 | -0.22 | 19 | -42 | nt
COc1ccc(CCNC(=O)COc2ccc(-c3ccc(C#N)cc3)cc2)cc1 | 3 | -5 | 8 | -0.35 | 1 | -23 | nt
Cn1nc(OC(=O)Nc2ccccc2)cc1C(F)(F)F | 3 | -3 | -4 | 3.3*! | -13 | -33 | 0.077*
Cc1ccc(-c2noc(CCC(=O)NCCN3CCOCC3)n2)cc1 | 2 | -1 | 1 | 2.4 | -7 | -28 | 0.074*
COc1ccc(NC(=O)CSc2nnc(CN3CCOCC3)n2-c2ccccc2)cc1Cl | -10 | -10 | -3 | 3.5* | -15 | -11 | 0.069
CCOc1cc(N2CCOCC2)c(OCC)cc1NC(=O)COc1ncnc2ccccc12 | -8 | -4 | -10 | 0.8 | -6 | -26 | nt
